# Assay results reported in ChEMBL document CHEMBL4138314, “Synthesis and Evaluation of N-Phenyl-3-sulfamoyl-benzamide Derivatives as Capsid Assembly Modulators Inhibiting Hepatitis B Virus (HBV)” (J Med Chem, 2018).
# Calls of active or inactive are those of the source. The calls are words filed in the database; no cut-off is given here.
# Experiments:
# [1] = Half life in humanized mouse at 200 mg/kg, sc for 8 days measured on day 8 post last dose by LC-MS/MS analysis; type: ADME, organism-based; details: in vivo
# HBV genotype D [2] = experiment: Antiviral activity against HBV genotype D infected in human HepG2.2.15 cells assessed as inhibition of viral DNA level treated twice for 3 days measured after 6 days by real time PCR; type: functional, organism-based; details: Hepatitis B virus
# [3] = Cmax in C57BL/6 mouse at 50 mg/kg, po by LC-MS/MS analysis; type: ADME, organism-based; design: dose 50 mg/kg, route oral; details: in vivo
# [4] = AUC (0 to 24 hrs) in humanized mouse at 200 mg/kg, sc measured on day 1 post dose by LC-MS/MS analysis; type: ADME, organism-based; design: dose 200 mg/kg, time < 24 hr, route subcutaneous; details: in vivo
# Cytochrome P450 1A2 = target: T1, Cytochrome P450 1A2 (Homo sapiens, UniProt P05177); experiment: Inhibition of CYP1A2 (unknown origin); type: ADME
# T1 sequence (P05177 whole entry): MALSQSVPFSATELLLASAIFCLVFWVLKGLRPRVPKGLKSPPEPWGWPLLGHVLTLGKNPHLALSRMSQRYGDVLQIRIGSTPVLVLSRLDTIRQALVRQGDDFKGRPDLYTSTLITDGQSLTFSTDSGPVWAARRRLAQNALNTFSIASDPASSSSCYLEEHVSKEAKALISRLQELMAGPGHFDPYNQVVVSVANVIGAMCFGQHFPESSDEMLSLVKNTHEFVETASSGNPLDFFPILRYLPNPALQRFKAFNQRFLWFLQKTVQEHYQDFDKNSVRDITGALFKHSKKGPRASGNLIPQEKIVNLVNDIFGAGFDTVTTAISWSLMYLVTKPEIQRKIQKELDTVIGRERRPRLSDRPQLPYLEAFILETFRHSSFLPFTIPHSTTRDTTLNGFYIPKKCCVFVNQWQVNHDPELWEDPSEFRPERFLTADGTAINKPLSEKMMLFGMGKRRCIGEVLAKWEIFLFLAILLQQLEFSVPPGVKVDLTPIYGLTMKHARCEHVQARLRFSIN
# [5] = Drug uptake in C57BL/6 mouse plasma at 50 mg/kg, sc after 24 hrs by LC-MS/MS analysis; type: ADME, organism-based
# Procedure, shortened: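 C57BL/6 mice dosed subcutaneously once at 50 mg/kg, given to bypass first-pass metabolism; compound measured in plasma (ng/mL) and liver (ng/g) 24 h after dosing.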
# [6] = Tmax in humanized mouse at 50 mg/kg, sc for 8 days measured on day 8 post last dose by LC-MS/MS analysis; type: ADME, organism-based; details: in vivo
# Cytochrome P450 2C19 = Cytochrome P450 2C19 (Homo sapiens, UniProt P33261); experiment: Inhibition of CYP2C19 (unknown origin); type: ADME
# Cytochrome P450 2C19, sequence (P33261 whole entry): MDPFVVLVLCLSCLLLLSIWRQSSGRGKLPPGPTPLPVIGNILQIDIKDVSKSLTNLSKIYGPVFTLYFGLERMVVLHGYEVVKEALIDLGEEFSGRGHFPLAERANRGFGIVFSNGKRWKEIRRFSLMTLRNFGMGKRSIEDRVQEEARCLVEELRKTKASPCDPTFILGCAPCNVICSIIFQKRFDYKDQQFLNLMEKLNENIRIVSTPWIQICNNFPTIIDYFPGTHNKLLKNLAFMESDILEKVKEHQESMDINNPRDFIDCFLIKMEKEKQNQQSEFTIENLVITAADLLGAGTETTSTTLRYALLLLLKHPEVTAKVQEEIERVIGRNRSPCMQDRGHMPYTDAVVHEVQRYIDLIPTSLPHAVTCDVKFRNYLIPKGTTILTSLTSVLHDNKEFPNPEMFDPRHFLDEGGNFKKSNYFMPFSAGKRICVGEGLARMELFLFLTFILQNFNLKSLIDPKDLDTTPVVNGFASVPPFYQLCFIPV
# [7] = Plasma concentration in humanized mouse at 200 mg/kg, sc after 24 hrs by LC-MS/MS analysis; type: ADME, organism-based
# [8] = AUC (0 to 24 hrs) in humanized mouse at 200 mg/kg, sc for 8 days measured on day 8 post last dose by LC-MS/MS analysis; type: ADME, organism-based; design: time < 24 hr, dose 200 mg/kg, route subcutaneous; details: in vivo
# [9] = Cmax in humanized mouse at 200 mg/kg, sc for 8 days measured on day 8 post last dose by LC-MS/MS analysis; type: ADME, organism-based; design: dose 200 mg/kg, route subcutaneous; details: in vivo
# [10] = Half life in humanized mouse at 50 mg/kg, sc for 8 days measured on day 8 post last dose by LC-MS/MS analysis; type: ADME, organism-based; details: in vivo
# [11] = Oral bioavailability in C57BL/6 mouse at 50 mg/kg by LC-MS/MS analysis; type: ADME, organism-based; details: in vivo
# Procedure, shortened: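 Single-dose PK in C57BL/6 mice given compound intravenously and orally, with oral doses of 10 and 50 mg/kg. Plasma clearance, volume of distribution and oral bioavailability were derived from the plasma profiles.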
# [12] = Half life in C57BL/6 mouse at 2.5 mg/kg, iv by LC-MS/MS analysis; type: ADME, organism-based; details: in vivo
# Procedure, shortened: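 Single-dose PK in C57BL/6 mice after intravenous or oral dosing, with oral doses of 10 and 50 mg/kg; plasma clearance and volume of distribution taken from the i.v. arm.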
# HBV genotype D [13] = experiment: Antiviral activity against HBV genotype D infected in chimeric mouse with humanized liver assessed as reduction in HBeAg level at 200 mg/kg, sc qd for 28 days; type: functional, organism-based; details: hepatitis B virus genotype D
# Procedure, shortened: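 HBV genotype D-infected humanized-liver chimeric mice (≥70% human hepatocyte replacement) were dosed once daily for 28 days at 200 mg/kg s.c., with oral saline and oral entecavir 0.03 mg/kg as controls. Serum HBeAg and HBsAg were followed over the study.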
# [14] = Plasma concentration in humanized mouse at 50 mg/kg, sc after 24 hrs by LC-MS/MS analysis; type: ADME, organism-based
# [15] = Tmax in humanized mouse at 200 mg/kg, sc for 8 days measured on day 8 post last dose by LC-MS/MS analysis; type: ADME, organism-based; details: in vivo
# [16] = AUC (0 to last) in C57BL/6 mouse at 50 mg/kg, sc by LC-MS/MS analysis; type: ADME, organism-based; design: dose 50 mg/kg, time 0 - last, route subcutaneous; details: in vivo
# [17] = Unbound fraction in human plasma; type: ADME, cell-free
# [18] = AUC (0 to 8 hrs) in humanized mouse at 50 mg/kg, sc measured on day 1 post dose by LC-MS/MS analysis; type: ADME, organism-based; design: dose 50 mg/kg, time < 8 hr, route subcutaneous; details: in vivo
# Hepatitis B virus = experiment: Antiviral activity against Hepatitis B virus infected in human HepG2.117 cells assessed as inhibition of viral DNA level after 3 days by real time PCR; type: functional, organism-based; details: HepG2.117, 72 h
# Cytochrome P450 2C9 = Cytochrome P450 2C9 (Homo sapiens, UniProt P11712); experiment: Inhibition of CYP2C9 (unknown origin); type: ADME
# Cytochrome P450 2C9, sequence (P11712 whole entry): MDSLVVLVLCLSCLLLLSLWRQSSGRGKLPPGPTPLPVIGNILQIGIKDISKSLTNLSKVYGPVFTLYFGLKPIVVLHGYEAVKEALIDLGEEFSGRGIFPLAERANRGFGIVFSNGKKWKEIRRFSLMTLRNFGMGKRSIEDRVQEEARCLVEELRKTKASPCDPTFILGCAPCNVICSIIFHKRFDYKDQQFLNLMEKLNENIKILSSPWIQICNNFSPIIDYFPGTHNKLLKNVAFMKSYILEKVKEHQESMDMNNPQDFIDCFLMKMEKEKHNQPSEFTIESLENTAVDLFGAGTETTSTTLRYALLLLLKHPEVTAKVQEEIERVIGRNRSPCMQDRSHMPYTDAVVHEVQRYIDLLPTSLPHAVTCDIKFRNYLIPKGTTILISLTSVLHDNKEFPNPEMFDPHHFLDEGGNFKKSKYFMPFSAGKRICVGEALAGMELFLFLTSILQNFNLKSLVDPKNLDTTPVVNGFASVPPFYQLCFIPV
# [19] = Cmax in humanized mouse at 50 mg/kg, sc measured on day 1 post dose by LC-MS/MS analysis; type: ADME, organism-based; design: dose 50 mg/kg, route subcutaneous; details: in vivo
# MDR1 (P-gp) = experiment: Apparent permeability in pig LLC-PK1 cells expressing human MDR1 from apical to basolateral side in absence of P-gp inhibitor GF-120918; type: ADME, cell-based, Sus scrofa
# Procedure, shortened: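 LLC-PK1-MDR1 monolayers; apical-to-basolateral apparent permeability measured without the P-gp inhibitor GF-120,918, run in parallel with an inhibitor-containing arm to form a +GF/−GF ratio.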
# [20] = Tmax in humanized mouse at 200 mg/kg, sc measured on day 1 post dose by LC-MS/MS analysis; type: ADME, organism-based; details: in vivo
# [21] = Cmax in C57BL/6 mouse at 50 mg/kg, sc by LC-MS/MS analysis; type: ADME, organism-based; design: dose 50 mg/kg, route subcutaneous; details: in vivo
structure (smiles),measurement,setting,value
Cc1cc(NC(=O)c2cccc(S(=O)(=O)N[C@H]3CCOC3)c2)ccc1F,half-life,[1],726 min
same,EC50,HBV genotype D [2],120 nM
same,Cmax,[3],9440 ng/mL
same,AUC(0-t) at 24 h,[4],12000 ng·h/mL
same,IC50,Cytochrome P450 1A2,> 10000 nM
same,concentration at 24 h,[5],102 ng/mL
same,Tmax,[6],48 min
same,IC50,Cytochrome P450 2C19,> 10000 nM
same,concentration at 24 h,[7],1820 ng/mL
same,AUC at 24 h,[8],86900 ng·h/mL
same,Cmax,[9],7700 ng/mL
same,half-life,[10],372 min
same,bioavailability,[11],66%
same,half-life,[12],25.2 min
same,Activity,HBV genotype D [13],inactive
same,concentration at 24 h,[14],167 ng/mL
same,Tmax,[15],60 min
same,AUC(0-t),[16],16900 ng·h/mL
same,fraction unbound,[17],0.081
same,AUC(0-t) at 8 h,[18],4750 ng·h/mL
same,EC50,Hepatitis B virus,430 nM
same,IC50,Cytochrome P450 2C9,> 10000 nM
same,Cmax,[19],2190 ng/mL
same,Papp A→B,MDR1 (P-gp),7.3 ×10⁻⁶ cm/s
same,Tmax,[20],48 min
same,Cmax,[21],3370 ng/mL
